Source: ChEMBL document CHEMBL4219124, “Alleviating CYP and hERG liabilities by structure optimization of dihydrofuran-fused tricyclic benzo[d]imidazole series - Potent, selective and orally efficacious microsomal prostaglandin E synthase-1 (mPGES-1) inhibitors: Part-2” (Bioorg Med Chem Lett, 2018)

Tested on: Cavia porcellus
Assay: Analgesic activity in Dunkin-Hartley guinea pig hyperalgesia pain model assessed as inhibition of LPS-induced hyperalgesia at 10 mg/kg, po administered 2 hrs prior to LPS challenge measured after 4.5 hrs relative to control
Assay type: functional
Method in brief: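 Guinea pigs received compound orally, once daily, at 10, 30 or 100 mg/kg, 2 h before LPS was injected into the plantar surface of the right paw. Saline-injected animals served as the comparison for thermal hyperalgesia. Plasma and brain drug levels taken 7 h after dosing, mean of n = 6–9 per group, from a single experiment.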

SMILES: O=C(O)Cc1ccccc1Nc1c(Cl)cccc1Cl [DICLOFENAC]
- inhibition in vivo at 10 mg/kg: 85%
